# Laboratory results as given in PMC6511231 (Cell reports, 2018).
# Substitutions are numbered along the chain they refer to. Entries after “also recorded” stand apart in the source; their conditions may differ. Where two headings read alike, the source gives them in different places.
# T1: mouse LIN28Δ, mouse TUT4 and pre-let-7g (Mus musculus, UniProt Q8K3Y3)
# T1 sequence (Q8K3Y3 16-184): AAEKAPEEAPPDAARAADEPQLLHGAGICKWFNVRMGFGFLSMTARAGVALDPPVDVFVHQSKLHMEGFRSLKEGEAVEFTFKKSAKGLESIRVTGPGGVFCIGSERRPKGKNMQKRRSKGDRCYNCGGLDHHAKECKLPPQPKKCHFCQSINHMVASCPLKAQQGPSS
# T1 sequence (B2RX14 230-1424 partner): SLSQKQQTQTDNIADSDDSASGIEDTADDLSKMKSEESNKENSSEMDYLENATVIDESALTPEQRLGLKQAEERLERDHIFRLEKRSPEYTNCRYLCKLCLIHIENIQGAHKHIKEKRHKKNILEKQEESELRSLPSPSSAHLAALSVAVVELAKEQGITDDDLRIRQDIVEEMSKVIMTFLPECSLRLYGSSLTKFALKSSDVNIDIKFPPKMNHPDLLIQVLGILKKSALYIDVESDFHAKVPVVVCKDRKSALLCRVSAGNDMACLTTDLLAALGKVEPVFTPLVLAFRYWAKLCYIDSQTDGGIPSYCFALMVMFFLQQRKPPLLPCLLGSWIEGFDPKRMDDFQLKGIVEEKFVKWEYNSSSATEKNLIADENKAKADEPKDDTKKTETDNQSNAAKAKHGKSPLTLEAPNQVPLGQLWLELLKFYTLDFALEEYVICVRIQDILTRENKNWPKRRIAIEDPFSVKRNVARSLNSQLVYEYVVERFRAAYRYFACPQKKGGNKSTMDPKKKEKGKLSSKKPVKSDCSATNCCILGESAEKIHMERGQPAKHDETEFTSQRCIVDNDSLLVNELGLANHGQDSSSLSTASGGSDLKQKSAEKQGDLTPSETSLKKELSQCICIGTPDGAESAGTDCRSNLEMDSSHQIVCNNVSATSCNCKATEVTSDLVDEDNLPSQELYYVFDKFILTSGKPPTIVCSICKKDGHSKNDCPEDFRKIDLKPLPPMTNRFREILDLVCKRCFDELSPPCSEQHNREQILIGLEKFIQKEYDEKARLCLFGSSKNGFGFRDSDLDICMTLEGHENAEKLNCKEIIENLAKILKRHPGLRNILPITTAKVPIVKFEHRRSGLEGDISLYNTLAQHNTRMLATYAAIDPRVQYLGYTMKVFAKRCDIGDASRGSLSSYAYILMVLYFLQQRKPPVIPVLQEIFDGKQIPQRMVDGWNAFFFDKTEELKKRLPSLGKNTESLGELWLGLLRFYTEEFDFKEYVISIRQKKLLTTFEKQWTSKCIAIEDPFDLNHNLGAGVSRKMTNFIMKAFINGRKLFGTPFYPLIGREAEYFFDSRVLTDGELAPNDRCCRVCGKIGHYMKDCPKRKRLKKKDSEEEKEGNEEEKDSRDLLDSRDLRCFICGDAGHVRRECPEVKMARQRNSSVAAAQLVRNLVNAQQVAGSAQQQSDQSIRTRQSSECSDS
# T2: LIN28ΔF73A (human, UniProt Q9H9Z2 16-187, F73A)
# T2 sequence: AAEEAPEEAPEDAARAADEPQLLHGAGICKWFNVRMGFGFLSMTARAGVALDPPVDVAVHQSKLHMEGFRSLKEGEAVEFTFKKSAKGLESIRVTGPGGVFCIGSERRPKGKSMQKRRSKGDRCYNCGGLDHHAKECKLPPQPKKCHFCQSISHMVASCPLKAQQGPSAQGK
# T3: LIN28Δ (human, UniProt Q9H9Z2 16-187)
# T3 sequence: T2 sequence with A58F
# T4: LIN28ΔY140A (human, UniProt Q9H9Z2 16-187, Y140A)
# T4 sequence: T2 sequence with A58F, Y125A
# T5: LIN28ΔF73A/Y140A (human, UniProt Q9H9Z2 16-187, F73A;Y140A)
# T5 sequence: T2 sequence with Y125A
# B1: ZKD-binding riboprobe UAGGAGA (ssRNA)
# RNA: UAGGAGA
# B2: preE-let-7f-1 unlabeled (structured_RNA)
# RNA: GGGGUAGUGAUUUUACCCUGUUUAGGAGAU
# B3: preE-let-7f-1-FAM (structured_RNA)
# RNA: B2 RNA
# B4: CSD-binding riboprobe (structured_RNA)
# RNA: GGGGUAGUGAUUUUACCCUGUUUA
# Assays:
# [1] = biological target: T1, mouse LIN28Δ, mouse TUT4 and pre-let-7g; experiment: LIN28-mediated let-7 oligouridylation assay; type: biochemical; details: for Inhibition of LIN28-mediated oligouridylation: 40 μM compound, 37°C, denaturing PAGE
# How it was run: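 Mouse LIN28A, mouse TUT4 (230–1424) and in vitro-transcribed, T4 PNK-radiolabelled pre-let-7g were incubated with test compound (40 μM screen; 80 μM follow-up) for 40 min at 37°C. Buffer: 20 mM Tris 7.5, 5% glycerol, 6 mM MgCl2, 6 mM DTT, 50 μM ZnCl2, 40 mM KCl, 200 μM UTP. Reactions were stopped with EDTA/SDS/proteinase K (50°C, 30 min) and run on denaturing PAGE. RNA and DMSO served as controls.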
# HeLaLIN28A = experiment: let-7-sensitive dual luciferase reporter assay, HeLaLIN28A; type: cell-based, human; details: 100 μM or higher concentrations, 48 hr
# How it was run: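 A HeLa clone stably expressing low-level FLAG-LIN28A plus the 8×let-7 Renilla/firefly dual-luciferase sensor was treated 48 hr with vehicle (DMSO) or test compound at the indicated concentrations. Dual luciferase activity was then assayed, with firefly as internal control. Runs used 3 or 5 biological replicates; Student's t test against vehicle.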
# Solubility in solution = type: physicochemical; details: water / solution
# [2] = biological target: mouse LIN28Δ:preE-let-7d complex (Mus musculus, UniProt Q8K3Y3); experiment: HSQC spectroscopy; type: binding; details: 15N-labeled mouse LIN28Δ with unlabeled preE-let-7d
# [3] = system: LIN28-expressing mouse embryonic stem cells; experiment: Toxicity to mouse embryonic stem cells; type: cell-based
# [4] = system: HeLa cells that do not express LIN28; experiment: Toxicity to HeLa cells; type: cell-based, human
# LIN28ΔF73A [5] = biological target: T2, LIN28ΔF73A; experiment: competition
# LIN28Δ [6] = biological target: T3, LIN28Δ; experiment: competition
# LIN28Δ [7] = biological target: T3, LIN28Δ; experiment: competition; remark: listed apart in the source
# LIN28ΔY140A = biological target: T4, LIN28ΔY140A; experiment: fluorescence polarization
# LIN28ΔF73A/Y140A = biological target: T5, LIN28ΔF73A/Y140A; experiment: fluorescence polarization
# LIN28ΔF73A [8] = biological target: T2, LIN28ΔF73A; experiment: fluorescence polarization
# LIN28Δ [9] = biological target: T3, LIN28Δ; experiment: fluorescence polarization
molecule,measurement,setting,value
CNc1cncc(C(=O)O)c1 [5-(methylamino)nicotinic acid],Inhibition of LIN28-mediated let-7 oligouridylation,"[1]; 80 μM, compared to DMSO negative control",weak activities
same,Relative Renilla luciferase activity,HeLaLIN28A,significant reduction of the relative Renilla luciferase activity; also recorded: weak activities
CC1(C)C(=O)N=C2C1=C(O)C(=O)c1ccccc12 [BVT-948],Inhibition of LIN28-mediated oligouridylation,[1],completely inhibited
"C=CC(C)(C)c1[nH]c2ccccc2c1C1=C(O)C(=O)C(c2c[nH]c3c(CC=C(C)C)cccc23)=C(O)C1=O [DAQ-B1, demethylasterriquinone B1]",Inhibition of LIN28-mediated oligouridylation,[1],completely inhibited
Cc1cc2c(C(C)C)c(O)c(O)c(C=O)c2c(O)c1-c1c(C)cc2c(C(C)C)c(O)c(O)c(C=O)c2c1O [Gossypol],Inhibition of LIN28-mediated oligouridylation,[1],completely inhibited
O=C1C=CC(=NS(=O)(=O)c2ccc(C(=O)O)cc2)C=C1 [LI20],Inhibition of LIN28-mediated oligouridylation,[1],completely inhibited
same,Solubility,Solubility in solution,poor solubility in solution
c1ccc(CN(CCN(Cc2ccccn2)Cc2ccccn2)Cc2ccccn2)nc1 [TPEN],Inhibition of LIN28-mediated oligouridylation,[1],completely inhibited
same,HSQC peak intensity changes,[2],a number of peaks had significant reduction in intensity
same,Toxicity,[3],shows toxicity
same,Toxicity,[4],shows toxicity
B1,IC50,LIN28ΔF73A [5],1200 nM
same,IC50,LIN28Δ [6],3500 nM
B2,IC50,LIN28Δ [7],44 nM
B3,Kd,LIN28ΔY140A,78.5 nM
same,Kd,LIN28ΔF73A/Y140A,589 nM
same,Kd,LIN28ΔF73A [8],72.4 nM
same,Kd,LIN28Δ [9],28.5 nM
B4,IC50,LIN28Δ [7],157 nM
